Assay results reported in ChEMBL document CHEMBL4382258, “Design and Optimization of Sulfone Pyrrolidine Sulfonamide Antagonists of Transient Receptor Potential Vanilloid-4 with in Vivo Activity in a Pulmonary Edema Model” (J Med Chem, 2018).
Values after ≈ are worked out from the molar mass of the structure shown.

What was measured:
HepG2 [1] = assay: Induction of phospholipidosis in human HepG2 cells after 72 hrs by fluorescence assay; format: cell-based; conditions: hepg2, 72 h
[2] = Oral bioavailability in Sprague-Dawley rat at 2 mg/kg by LC/MS/MS analysis; format: ADME, organism-based; conditions: in vivo
[3] = Clearance adjusted for unbound fraction in Sprague-Dawley rat at 1 mg/kg, iv administered as 30 mins infusion by LC/MS/MS analysis; format: ADME, organism-based; conditions: in vivo, 0.5 h
[4] = MRT in Sprague-Dawley rat at 1 mg/kg, iv or 2 mg/kg, po by LC/MS/MS analysis; format: ADME, organism-based; conditions: in vivo
[5] = pH 10.5 – pH 7.4
Rattus norvegicus [6] = assay: (§1) Reversal of heart failure-induced pulmonary edema in Sprague-Dawley rat assessed as inhibition of GSK1016790A-induced increase in lung wet weight to body weight ratio at 0.26 mg/kg, iv bolus loading dose followed by 0.2 ug/kg/min, iv continuous infusion dose for 60 mins prior to agonist administration relative to control; format: functional
Summary of the method: (§2)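 Rats given vehicle or antagonist by i.v. infusion, then agonist GSK1016790A i.v. at 10 µg/kg/min for 10 min (100 µg/kg total). Edema scored as wet lung weight/body weight ratio against naïve animals; inhibition computed from the agonist response; mean ± SEM.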

[7] = Fraction unbound in Sprague-Dawley rat heart failure-induced pulmonary edema model at 0.09 to 0.78 mg/kg, iv bolus loading dose followed by 0.07 to 0.6 ug/kg/min, iv continuous infusion dose for 60 mins; format: ADME, organism-based; conditions: in vivo
Rattus norvegicus [8] = assay: as §1, with “0.09 to 0.78” for “0.26”, “0.07 to 0.6” for “0.2”, “administration” for “administration relative to control”; format: functional, organism-based; summary of the method: as §2
[9] = molecular target: T1, Transient receptor potential cation channel subfamily V member 4 (Homo sapiens, UniProt Q9HBA0); assay: Antagonist activity at human TRPV4 expressed in BHK/AC9 cells assessed as inhibition of GSK634775-induced […] pre-incubated for 10 mins followed by agonist addition by Fluo-4-AM dye-based FLIPR assay; format: cell-based
T1 sequence (Q9HBA0 whole entry, the tested form may be a part): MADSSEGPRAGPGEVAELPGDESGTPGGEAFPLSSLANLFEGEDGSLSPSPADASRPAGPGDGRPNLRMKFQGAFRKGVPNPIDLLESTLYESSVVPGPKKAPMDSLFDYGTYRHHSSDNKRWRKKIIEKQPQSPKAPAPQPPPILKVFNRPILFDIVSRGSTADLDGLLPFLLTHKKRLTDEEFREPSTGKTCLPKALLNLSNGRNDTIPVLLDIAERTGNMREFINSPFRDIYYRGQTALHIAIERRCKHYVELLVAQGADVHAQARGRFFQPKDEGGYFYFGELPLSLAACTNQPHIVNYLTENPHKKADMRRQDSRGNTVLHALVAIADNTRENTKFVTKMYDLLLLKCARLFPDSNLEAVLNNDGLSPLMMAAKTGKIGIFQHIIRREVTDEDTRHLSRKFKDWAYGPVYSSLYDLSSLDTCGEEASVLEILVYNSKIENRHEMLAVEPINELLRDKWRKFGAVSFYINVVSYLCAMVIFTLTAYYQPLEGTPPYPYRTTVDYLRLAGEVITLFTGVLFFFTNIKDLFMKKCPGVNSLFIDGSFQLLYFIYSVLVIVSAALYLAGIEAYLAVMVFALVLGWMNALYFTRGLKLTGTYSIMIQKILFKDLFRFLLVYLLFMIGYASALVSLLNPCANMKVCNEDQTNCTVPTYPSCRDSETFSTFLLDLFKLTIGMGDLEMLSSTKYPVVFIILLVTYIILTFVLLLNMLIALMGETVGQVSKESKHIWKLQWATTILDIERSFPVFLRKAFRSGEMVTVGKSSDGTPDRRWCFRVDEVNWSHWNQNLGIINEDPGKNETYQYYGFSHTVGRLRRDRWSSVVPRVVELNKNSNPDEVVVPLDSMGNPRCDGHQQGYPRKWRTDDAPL

[10] = Plasma concentration in Sprague-Dawley rat heart failure-induced pulmonary edema model at 0.78 mg/kg, iv bolus loading dose followed by 0.6 ug/kg/min, iv continuous infusion dose for 60 mins; format: ADME, organism-based
[11] = Plasma concentration in Sprague-Dawley rat heart failure-induced pulmonary edema model at 0.26 mg/kg, iv bolus loading dose followed by 0.2 ug/kg/min, iv continuous infusion dose for 60 mins; format: ADME, organism-based
[12] = molecular target: Transient receptor potential cation channel subfamily V member 4 (Rattus norvegicus, UniProt Q9ERZ8); assay: Antagonist activity at rat TRPV4 expressed in BHK/AC9 cells assessed as inhibition of GSK634775-induced […] pre-incubated for 10 mins followed by agonist addition by Fluo-4-AM dye-based FLIPR assay; format: cell-based
Chain of Transient receptor potential cation channel subfamily V member 4 (Rattus norvegicus, UniProt Q9ERZ8) (Q9ERZ8 whole entry, the tested form may be a part): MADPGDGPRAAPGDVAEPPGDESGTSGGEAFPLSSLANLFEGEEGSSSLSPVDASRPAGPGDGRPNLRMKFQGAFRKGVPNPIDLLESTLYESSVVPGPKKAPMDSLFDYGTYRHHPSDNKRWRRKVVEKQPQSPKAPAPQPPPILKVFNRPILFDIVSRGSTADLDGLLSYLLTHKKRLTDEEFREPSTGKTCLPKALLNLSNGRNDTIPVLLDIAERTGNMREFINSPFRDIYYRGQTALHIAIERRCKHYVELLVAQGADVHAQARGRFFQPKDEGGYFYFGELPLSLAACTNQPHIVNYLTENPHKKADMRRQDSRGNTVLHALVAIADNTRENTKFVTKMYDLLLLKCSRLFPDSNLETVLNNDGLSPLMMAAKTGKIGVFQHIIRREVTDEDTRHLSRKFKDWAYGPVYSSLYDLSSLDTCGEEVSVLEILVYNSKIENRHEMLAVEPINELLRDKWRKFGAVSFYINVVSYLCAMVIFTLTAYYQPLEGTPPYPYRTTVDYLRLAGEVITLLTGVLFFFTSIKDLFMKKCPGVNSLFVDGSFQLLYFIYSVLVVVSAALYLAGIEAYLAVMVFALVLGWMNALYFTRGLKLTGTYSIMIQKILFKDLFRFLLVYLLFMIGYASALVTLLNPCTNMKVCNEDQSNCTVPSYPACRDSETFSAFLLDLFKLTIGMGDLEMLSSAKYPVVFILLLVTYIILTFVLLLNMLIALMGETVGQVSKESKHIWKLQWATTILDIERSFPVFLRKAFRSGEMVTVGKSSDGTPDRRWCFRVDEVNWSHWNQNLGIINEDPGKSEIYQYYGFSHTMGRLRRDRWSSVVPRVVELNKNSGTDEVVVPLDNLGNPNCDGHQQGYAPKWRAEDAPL

[13] = Clearance in Sprague-Dawley rat at 1 mg/kg, iv administered as 30 mins infusion by LC/MS/MS analysis; format: ADME, organism-based; conditions: in vivo
[14] = Volume of distribution at steady state in Sprague-Dawley rat at 1 mg/kg, iv or 2 mg/kg, po by LC/MS/MS analysis; format: ADME, organism-based; conditions: in vivo, read-out: Vdss
Cytochrome P450 3A4 [15] = molecular target: T2, Cytochrome P450 3A4 (Homo sapiens, UniProt P08684); conditions: 100 µM
T2 sequence (P08684 whole entry): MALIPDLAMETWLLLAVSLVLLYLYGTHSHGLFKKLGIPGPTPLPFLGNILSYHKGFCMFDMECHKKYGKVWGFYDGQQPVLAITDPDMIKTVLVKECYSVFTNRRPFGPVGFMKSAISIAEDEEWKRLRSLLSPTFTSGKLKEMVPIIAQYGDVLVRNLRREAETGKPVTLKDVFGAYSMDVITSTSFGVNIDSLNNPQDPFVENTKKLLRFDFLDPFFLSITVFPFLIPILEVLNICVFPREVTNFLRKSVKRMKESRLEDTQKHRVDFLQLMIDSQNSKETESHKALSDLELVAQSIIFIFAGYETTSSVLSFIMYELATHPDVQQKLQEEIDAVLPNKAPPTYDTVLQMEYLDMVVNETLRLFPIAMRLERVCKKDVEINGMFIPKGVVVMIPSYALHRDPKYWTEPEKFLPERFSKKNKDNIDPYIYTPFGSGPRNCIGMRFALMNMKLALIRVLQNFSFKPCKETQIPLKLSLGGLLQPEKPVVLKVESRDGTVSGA

[16] = molecular target: Voltage-gated inwardly rectifying potassium channel KCNH2 (Homo sapiens, UniProt Q12809); assay: Inhibition of human ERG expressed in CHO cells by Qpatch assay
Chain of Voltage-gated inwardly rectifying potassium channel KCNH2 (Q12809 whole entry): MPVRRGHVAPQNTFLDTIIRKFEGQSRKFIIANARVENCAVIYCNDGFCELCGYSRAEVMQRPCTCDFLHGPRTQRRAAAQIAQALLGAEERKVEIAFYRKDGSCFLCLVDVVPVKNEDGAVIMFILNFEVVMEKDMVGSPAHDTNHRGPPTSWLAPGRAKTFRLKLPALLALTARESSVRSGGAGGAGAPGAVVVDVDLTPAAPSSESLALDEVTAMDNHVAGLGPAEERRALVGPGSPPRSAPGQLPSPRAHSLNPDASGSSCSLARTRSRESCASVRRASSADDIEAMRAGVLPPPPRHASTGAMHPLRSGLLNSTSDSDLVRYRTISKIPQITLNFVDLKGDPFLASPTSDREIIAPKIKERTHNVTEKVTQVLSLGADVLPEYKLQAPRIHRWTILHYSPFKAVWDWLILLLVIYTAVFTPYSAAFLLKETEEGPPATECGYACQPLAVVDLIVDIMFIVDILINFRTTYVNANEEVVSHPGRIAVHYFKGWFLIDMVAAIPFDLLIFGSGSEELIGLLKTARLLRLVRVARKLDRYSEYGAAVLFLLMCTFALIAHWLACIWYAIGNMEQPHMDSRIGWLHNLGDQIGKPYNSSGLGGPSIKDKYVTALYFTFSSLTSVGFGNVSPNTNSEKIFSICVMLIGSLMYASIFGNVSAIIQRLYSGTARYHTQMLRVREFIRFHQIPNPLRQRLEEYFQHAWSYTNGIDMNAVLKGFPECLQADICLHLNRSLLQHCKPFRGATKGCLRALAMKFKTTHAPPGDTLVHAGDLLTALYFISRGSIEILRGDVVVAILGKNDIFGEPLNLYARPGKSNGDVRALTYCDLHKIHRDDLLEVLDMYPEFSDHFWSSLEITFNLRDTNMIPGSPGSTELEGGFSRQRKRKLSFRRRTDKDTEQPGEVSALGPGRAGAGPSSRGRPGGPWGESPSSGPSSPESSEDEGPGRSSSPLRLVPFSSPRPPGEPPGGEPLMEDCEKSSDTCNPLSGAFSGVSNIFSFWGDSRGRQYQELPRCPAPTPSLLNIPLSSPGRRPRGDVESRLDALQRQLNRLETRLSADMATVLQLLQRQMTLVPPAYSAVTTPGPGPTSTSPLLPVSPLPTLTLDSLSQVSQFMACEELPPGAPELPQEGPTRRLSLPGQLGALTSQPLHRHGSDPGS

[17] = Kinetic aqueous solubility of the compound by chemiluminescence nitrogen detection analysis; conditions: buffer
Cytochrome P450 3A4 [18] = molecular target: T2, Cytochrome P450 3A4; assay: Reversible inhibition of CYP3A4 (unknown origin) in presence of NADPH by vivid red substrate-based assay
[19] = Lipophilicity, chromatographic hydrophobicity index of the compound in immobilized artificial membrane
[20] = Plasma concentration in Sprague-Dawley rat heart failure-induced pulmonary edema model at 0.09 mg/kg, iv bolus loading dose followed by 0.07 ug/kg/min, iv continuous infusion dose for 60 mins; format: ADME, organism-based
[21] = Permeability of the compound by PAMPA; format: ADME; conditions: read-out: permeability
[22] = molecular target: T1, Transient receptor potential cation channel subfamily V member 4; assay: Antagonist activity at human TRPV4 expressed in HEK cells assessed as inhibition of GSK634775-induced […] pre-incubated for 10 mins followed by agonist addition by Fluo-4-AM dye-based FLIPR assay; format: cell-based
Summary of the method: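 TRPV4 from human recombinant channels in HEK cells; block of calcium mobilization evoked by agonist GSK634775, read on a fluorescent imaging plate reader; reported potency is an average of repeat determinations.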

[23] = Metabolic stability in rat liver microsomes assessed as parent compound remaining after 30 mins; format: ADME, Microsome; conditions: read-out: Stability
Summary of the method: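 Rat liver microsomes incubated 30 min with glutathione for trapping; parent remaining measured.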

HepG2 [24] = assay: Induction of phospholipidosis in human HepG2 cells after 72 hrs by fluorescence assay relative to control; format: cell-based; conditions: hepg2, 72 h
[25] = molecular target: T1, Transient receptor potential cation channel subfamily V member 4; assay: Antagonist activity at human TRPV4 expressed in HEK cells assessed as inhibition of GSK634775-induced Ca2+ influx by FLIPR assay; format: cell-based
[26] = molecular target: T1, Transient receptor potential cation channel subfamily V member 4; assay: Antagonist activity at TRPV4 (unknown origin)

Structure (SMILES) | bioavailability [2] [%] | CL free [3] [mL/min/kg] | MRT [4] [h] | IC50 [9] [nM] | clearance [13] [mL/min/kg] | Vd [14] [L/kg] | IC50 [22] [nM] | also measured
N#Cc1ccc(S(=O)(=O)N2C[C@H](S(=O)(=O)c3ccc(Cl)cn3)[C@@](O)(CN)C2)c(Cl)c1 | 56 | 1.7 | 2.2 | 0.5 | 1.7 | 0.2 | – | pMED (HepG2 [1]): < 4; ΔCHI [5]: 3.7; inhibition (INH) (Rattus norvegicus [6]): 88%; fraction unbound at 1 h [7]: 0.014; fIC50 (Rattus norvegicus [8]): 8.5 nM; IC50 (Rattus norvegicus [8]; Rattus norvegicus, Sprague-Dawley): 611 nM; concentration at 1 h [10]: 4500 nM; concentration at 1 h [11]: 2100 nM; IC50 [12]: 1 nM; TDI (Cytochrome P450 3A4 [15]): Not Active; IC50 [16]: 8000 nM; solubility kinetic [17]: 500 µM (≈ 246 µg/mL); IC50 (Cytochrome P450 3A4 [18]): 4000 nM; CHI [19]: 36; concentration at 1 h [20]: 400 nM
N#Cc1ccc(S(=O)(=O)[C@H]2CN(S(=O)(=O)c3ccc(C#N)cc3Cl)C[C@@]2(O)CO)cc1 | 15 | 4 | 1 | 3.2 | 35 | 2.2 | – | solubility kinetic [17]: 400 µM (≈ 193 µg/mL); Papp [21]: 35 ×10⁻⁶ cm/s
N#Cc1ccc(S(=O)(=O)N2C[C@H](S(=O)(=O)c3ccc(Cl)cc3)[C@](O)(CO)C2)cn1 | 62 | 1.2 | 3 | 631 | 22 | 4.1 | – | –
N#Cc1ccc(S(=O)(=O)[C@H]2CN(S(=O)(=O)c3ccc(Cl)cc3Cl)C[C@@H]2O)cc1 | 100 | 30 | 2 | – | 9 | 1.1 | 25 | Papp [21]: 78 ×10⁻⁶ cm/s
N#Cc1ccc(S(=O)(=O)N2C[C@H](S(=O)(=O)c3ccc(Cl)cc3)[C@](O)(CN)C2)c(Cl)c1 | 22 | 2.7 | 5.7 | – | 12 | 4 | – | pMED (HepG2 [1]): 4.7; Activity (HepG2 [24]): 425%
N#Cc1ccc(S(=O)(=O)[C@H]2CN(S(=O)(=O)c3ccc(Cl)cc3C#N)C[C@@]2(O)CO)cc1 | 25 | 7 | 0.5 | 2 | 82 | 2.6 | – | solubility kinetic [17]: 380 µM (≈ 183 µg/mL)
O=C(NC1(c2ccccc2)CC1)c1c(CN2CCC(N3CCCCC3)CC2)c(-c2cccc(C(F)(F)F)c2)nc2cc(Br)ccc12 | – | – | – | – | – | – | – | IC50 [25]: 50 nM
N#Cc1ccc(S(=O)(=O)N2C[C@H](S(=O)(=O)c3ccc(Cl)cn3)[C@](O)(CO)C2)c(Cl)c1 | 62 | 11 | 1.4 | – | 23 | 2 | – | –
N#Cc1ccc(S(=O)(=O)N2C[C@H](S(=O)(=O)c3ccc(Cl)cn3)[C@](O)(CN)C2)c(Cl)c1 | 64 | 3.8 | 1.9 | 0.5 | 12 | 1.3 | – | pMED (HepG2 [1]): < 4; ΔCHI [5]: -2.2; TDI (Cytochrome P450 3A4 [15]): Not Active; IC50 [16]: 8000 nM; solubility kinetic [17]: 500 µM (≈ 246 µg/mL); IC50 (Cytochrome P450 3A4 [18]): 300 nM; CHI [19]: 42
CC(C)(C)c1cc(N2C[C@@]3(CCC[C@](C)(Cn4cnc5ccc(C#N)cc54)C3)OC2=O)no1 | – | – | – | – | – | – | – | IC50 [26]: 7.5 nM
N#Cc1ccc(O[C@H]2CN(S(=O)(=O)c3ccc(Cl)cc3Cl)C[C@@H]2O)cc1 | – | – | – | – | – | – | 32 | –

Further lines, with some results ahead:

bioavailability [2] [%] | CL free [3] [mL/min/kg] | MRT [4] [h] | IC50 [9] [nM] | clearance [13] [mL/min/kg] | Vd [14] [L/kg] | IC50 [22] [nM] | Structure (SMILES) | also measured
100 | 9 | 1.7 | – | 25 | 2.3 | 7.9 | N#Cc1ccc(S(=O)(=O)[C@H]2CN(S(=O)(=O)c3ccc(Cl)cc3Cl)C[C@@]2(O)CO)cc1 | remaining at 0.5 h [23]: 89%; Papp [21]: 45 ×10⁻⁶ cm/s
80 | 8.9 | 0.9 | 40 | 48 | 2.7 | – | N#Cc1ccc(S(=N)(=O)N2C[C@H](S(=O)(=O)c3ccc(Cl)cc3)[C@](O)(CO)C2)c(Cl)c1 (some centres undefined) | –
– | – | – | – | – | – | 159 | N#Cc1ccc(S(=O)(=O)[C@@H]2CN(S(=O)(=O)c3ccc(Cl)cc3Cl)C[C@]2(O)CO)cc1 | –
51 | 14 | 0.8 | 2 | 25 | 1.2 | – | N#Cc1ccc(S(=O)(=O)[C@H]2CN(S(=O)(=O)c3ccc(Cl)cc3Cl)C[C@@]2(O)CO)cc1F | remaining at 0.5 h [23]: 46%
46 | 15 | 0.6 | – | 74 | 2.4 | – | N#Cc1ccc(O[C@H]2CN(S(=O)(=O)c3ccc(Cl)cc3Cl)C[C@@]2(O)CO)cc1 | Papp [21]: 37 ×10⁻⁶ cm/s
38 | 4.8 | 1 | 20 | 52 | 3.2 | – | N#Cc1ccc(S(=O)(=O)N2C[C@H](S(=N)(=O)c3ccc(Cl)cc3)[C@](O)(CO)C2)c(Cl)c1 (some centres undefined) | –
– | – | – | – | – | – | 50 | N#Cc1ccc(S(=O)(=O)[C@H]2CN(S(=O)(=O)c3ccc(Cl)cc3Cl)C[C@]2(O)CO)cc1 | –
– | – | – | – | – | – | 1590 | N#Cc1ccc(S(=O)(=O)[C@@H]2CN(S(=O)(=O)c3ccc(Cl)cc3Cl)C[C@@]2(O)CO)cc1 | –
8 | 66 | 0.2 | 20 | 310 | 3.6 | – | N#Cc1ccc(S(=O)(=O)N2C[C@H](S(=O)(=O)c3ccc(Cl)cc3)[C@](O)(CO)C2)c(C(F)(F)F)n1 | –
